Calls of active or inactive are those of the source. The rule behind the calls is not given here.

The nature of data set [1]: Inhibition of Cytochrome P450. The data set is classed as ADME.
The nature of data set [2]: Inhibition of LPA-induced proliferation of HLF incubated for 1 hr prior to LPA-challenge measured after 48 hrs by BrdU incorporation assay. The settings on record: Homo sapiens.
The target of data set [3] is T1, Lysophosphatidic acid receptor 1 (Homo sapiens, UniProt Q92633). Nature of the data set: Antagonist activity at human recombinant LPA1 expressed in chem-1 cells assessed as inhibition of LPA-induced intracellular calcium mobilization incubated for 30 mins prior to LPA-challenge measured over 100 secs by FLIPR assay. Type of data set: functional, cell-based. The method in brief: (§1)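 Calcium-optimized Chem-1 cells stably expressing human LPA1 or LPA3 (parental line with ionomycin as counterscreen), seeded 10,000/well the day before. Calcium-4 dye in HBSS/20 mM HEPES/2.5 mM probenecid loaded 30 min at 37 °C; compound added, 30 min at room temperature in the dark; LPA (18:1) 1 μM final. Peak fluorescence read over 100 s; IC50 from 10-concentration 4-parameter logistic fit, mean of at least three runs.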
T1 sequence (Q92633 whole entry): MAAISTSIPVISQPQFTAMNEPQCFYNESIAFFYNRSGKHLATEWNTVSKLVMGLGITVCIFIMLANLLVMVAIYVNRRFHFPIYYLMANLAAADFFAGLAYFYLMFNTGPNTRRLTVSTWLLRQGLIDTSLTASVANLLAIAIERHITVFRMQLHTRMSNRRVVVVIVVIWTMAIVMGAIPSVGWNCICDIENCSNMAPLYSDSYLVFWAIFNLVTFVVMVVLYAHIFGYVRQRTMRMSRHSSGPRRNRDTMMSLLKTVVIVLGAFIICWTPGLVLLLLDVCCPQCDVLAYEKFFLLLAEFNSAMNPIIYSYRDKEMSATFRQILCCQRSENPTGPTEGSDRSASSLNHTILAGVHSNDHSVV
(A change in cytosolic calcium serves as a functional read-out for many receptors and channels.)

In data set [4] the target is T2, Lysophosphatidic acid receptor 3 (Homo sapiens) (UniProt Q9UBY5).
T2 sequence (whole entry): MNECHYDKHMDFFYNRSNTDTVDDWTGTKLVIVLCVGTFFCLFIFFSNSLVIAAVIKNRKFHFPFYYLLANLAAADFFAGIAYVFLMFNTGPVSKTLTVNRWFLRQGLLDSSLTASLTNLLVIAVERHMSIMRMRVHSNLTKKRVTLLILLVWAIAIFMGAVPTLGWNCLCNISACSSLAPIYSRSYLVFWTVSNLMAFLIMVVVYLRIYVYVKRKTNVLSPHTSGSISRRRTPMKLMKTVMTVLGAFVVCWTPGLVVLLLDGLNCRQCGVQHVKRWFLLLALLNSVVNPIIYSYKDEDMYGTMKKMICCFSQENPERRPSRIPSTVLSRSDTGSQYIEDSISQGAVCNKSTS
Put plainly: Antagonist activity at human recombinant LPA3 expressed in chem-1 cells assessed as inhibition of LPA-induced intracellular calcium mobilization at 30 uM incubated for 30 mins prior to LPA-challenge measured over 100 secs by FLIPR assay. The data set is classed as functional, cell-based. Put shortly:
as §1

Data set [5] addresses Voltage-gated inwardly rectifying potassium channel KCNH2 (Homo sapiens, UniProt Q12809). Nature of the data set: Inhibition of human ERG.
Data set [6] addresses T1, Lysophosphatidic acid receptor 1. Nature of the data set: Antagonist activity at LPA1 in human lung fibroblasts assessed as inhibition of LPA-induced contraction after 18 hrs by 3D collagen gel contraction assay. Type of data set: functional. Put shortly:
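NHLFs (healthy nonsmoking donors, passages 5–9) at 2.5 × 10⁵ cells/well, mixed 1:4 with collagen lattice; gels polymerized 2 h at 37 °C, then basal medium with 0.1% FBS, 0.1% fatty acid-free BSA and vehicle or antagonist added. Gels detached, LPA (18:1) 15 μM added; after 18 h, contraction quantified by gel disc weight.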

In a further data set the test system is Mus musculus. Nature of the data set: Antifibrosis activity in C57BL6/J mouse assessed as inhibition of LPA-stimulated histamine release at 100 mg/kg, po dosed 2 hrs prior to LPA-challenge by ELISA. The data set is classed as functional, organism-based. Further details: dose 100 mg/kg. Put shortly:
(§2)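 Male C57BL6/J mice, 7–9 weeks old, given compound orally 2 h before intravenous LPA 100 μg/mouse (in 0.1% fatty acid-free BSA). Killed 3 min after LPA; EDTA plasma histamine measured by ELISA and plasma drug levels by LC/MS. n = 5–8 mice, mean ± SEM; one-way ANOVA with Dunnett's test versus LPA vehicle control.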

The subject of the next data set is Plasma. Nature of the data set: Ratio of plasma concentration of AM095 to plasma concentration of compound in C57BL6/J mouse at 100 mg/kg, po dosed 2 hrs prior to LPA-challenge by LC/MS spectrometry. The data set is classed as ADME, organism-based. Further details: dose 100 mg/kg, route oral. The settings on record: in vivo. Put shortly: as §2
The nature of data set [7]: Inhibition of LPA-induced proliferation of HLF at 1 uM incubated for 1 hr prior to LPA-challenge measured after 48 hrs by BrdU incorporation assay. The data set is classed as functional. The conditions noted are these: Homo sapiens. The method in brief:
(§3)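 NHLFs (passages 5–9) seeded on collagen I at 5 × 10³ cells/well overnight in complete medium, then starved 24 h in basal medium with 0.1% FBS and 0.1% fatty acid-free BSA. Stimulated with LPA (18:1) 15 μM in the presence of antagonist; proliferation read as BrdU incorporation with a commercial kit.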
Background: Uptake of a labelled nucleoside into DNA is a usual measure of proliferation.

The target in data set [8] is T1, Lysophosphatidic acid receptor 1. Nature of the data set: Antagonist activity at human recombinant LPA1 expressed in chem-1 cells assessed as inhibition of LPA-induced intracellular calcium mobilization at 30 uM incubated for 30 mins prior to LPA-challenge measured over 100 secs by FLIPR assay. The data set is classed as functional, cell-based. Put shortly: as §1

The target of data set [9] is T3, Lysophosphatidic acid receptor 3 (Homo sapiens, UniProt Q9UBY5).
T3 sequence (Q9UBY5 whole entry): T2 sequence (whole entry)
Nature of the data set: Antagonist activity at human recombinant LPA3 expressed in chem-1 cells assessed as inhibition of LPA-induced intracellular calcium mobilization incubated for 30 mins prior to LPA-challenge measured over 100 secs by FLIPR assay. Type of data set: functional, cell-based. The method in brief: as §1

Data set [10] can be described thus: Inhibition of LPA-induced proliferation of HLF at 10 uM incubated for 1 hr prior to LPA-challenge measured after 48 hrs by BrdU incorporation assay. Type of data set: functional. The conditions noted are these: Homo sapiens. Put shortly: as §3

Sequence of Voltage-gated inwardly rectifying potassium channel KCNH2 (Q12809 whole entry): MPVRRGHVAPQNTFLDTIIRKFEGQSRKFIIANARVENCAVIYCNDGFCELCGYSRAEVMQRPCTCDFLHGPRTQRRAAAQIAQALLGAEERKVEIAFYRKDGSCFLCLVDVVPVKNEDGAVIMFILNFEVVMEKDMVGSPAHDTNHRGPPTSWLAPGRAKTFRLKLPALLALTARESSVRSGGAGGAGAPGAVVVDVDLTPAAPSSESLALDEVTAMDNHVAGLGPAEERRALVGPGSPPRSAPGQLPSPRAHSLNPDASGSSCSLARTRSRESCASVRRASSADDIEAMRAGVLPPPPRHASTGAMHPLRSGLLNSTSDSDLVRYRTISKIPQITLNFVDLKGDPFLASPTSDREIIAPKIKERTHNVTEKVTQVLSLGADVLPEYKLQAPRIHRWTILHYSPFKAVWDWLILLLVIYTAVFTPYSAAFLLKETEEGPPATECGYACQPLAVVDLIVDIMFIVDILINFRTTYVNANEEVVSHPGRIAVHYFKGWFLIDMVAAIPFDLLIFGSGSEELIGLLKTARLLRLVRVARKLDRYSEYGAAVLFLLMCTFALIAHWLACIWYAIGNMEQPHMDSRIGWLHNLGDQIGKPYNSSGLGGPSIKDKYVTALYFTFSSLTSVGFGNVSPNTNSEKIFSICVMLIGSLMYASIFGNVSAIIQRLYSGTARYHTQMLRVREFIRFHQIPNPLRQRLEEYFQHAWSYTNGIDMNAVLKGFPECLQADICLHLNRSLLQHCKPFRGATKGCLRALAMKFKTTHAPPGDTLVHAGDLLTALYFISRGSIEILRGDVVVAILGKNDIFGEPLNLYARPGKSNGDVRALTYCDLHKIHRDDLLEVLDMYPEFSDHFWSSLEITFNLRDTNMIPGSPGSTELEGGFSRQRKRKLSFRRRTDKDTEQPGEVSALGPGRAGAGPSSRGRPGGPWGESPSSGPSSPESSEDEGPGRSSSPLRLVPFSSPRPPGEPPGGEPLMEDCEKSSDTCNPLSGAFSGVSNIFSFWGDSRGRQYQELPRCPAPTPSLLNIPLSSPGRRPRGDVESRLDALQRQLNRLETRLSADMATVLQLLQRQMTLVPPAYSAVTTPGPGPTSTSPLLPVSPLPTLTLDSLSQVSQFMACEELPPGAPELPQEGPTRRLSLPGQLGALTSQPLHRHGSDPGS

For orientation: IC50 means the concentration at which inhibition is half-maximal. What is called inhibition is how much of the control response was suppressed. On to `Cc1nnn(-c2ccc(-c3ccc(C4(c5nnn[nH]5)CC4)cc3)cc2)c1NC(=O)O[C@H](C)c1ccccc1`, for which the “inhibition (INH)” value in data set [1] and in [5] was “Not Active” in each case. Besides, the IC50 in data set [2] amounted to 105 nM; in data set [3] it was 23 nM. Moreover, the inhibition in [4] is 28%.
Regarding `Cc1nnn(-c2ccc(-c3ccc(C4(C(=O)O)CC4)cc3)cc2)c1NC(=O)O[C@H](C)c1ccccc1`, the “inhibition (INH)” value in data set [1] and in data set [5] was “Not Active” in each case. Further, in data set [2], it took 4 nM to reach half-maximal inhibition (IC50). Also, the inhibition result in data set [6] was “Dose-dependent effect”; in [4], 20%. Further, the inhibition entry with Mus musculus was “Active”. For the same compound, the Ratio in the data set on Plasma was greater than 65.
Compound `C[C@@H](OC(=O)Nc1c(-c2ccccc2F)cnn1C)c1ccccc1Cl` showed an inhibition at 1 µM in [7] greater than 50%. The “inhibition (INH)” value in [1] and in data set [5] was “Not Active” each time. In data set [2], this compound displayed an IC50 of 810 nM. For the same compound, the inhibition in data set [8] is greater than 97%.
For `CC(OC(=O)Nc1c(-c2ccc(F)cc2)cnn1C)c1ccccc1Cl` (racemic), the “inhibition (INH)” value in [1] and in data set [5] was “Not Active” in each case. Also, the 50% inhibitory concentration (IC50) in [9] was greater than 30 µM. In addition, the inhibition in data set [8] is greater than 97%.
As for `Cc1csc2c(N[C@@H](C)CN3CCN(S(=O)(=O)c4ccc(Cl)c(Cl)c4)CC3)ncnc12`, the inhibition at 10 µM in [10] was less than 50%. In addition, the inhibition entry in [6] is “inactive”.
As for `C[C@@H](OC(=O)Nc1c(-c2ccc(-c3ccc(C4(C(=O)NS(C)(=O)=O)CC4)cc3)cc2)nnn1C)c1cccc(C(F)(F)F)c1`, the “inhibition (INH)” value in data set [1] and in data set [5] was “Not Active” throughout. Moreover, the IC50 in data set [2] was found to be 331 nM; in data set [3], 24 nM. The inhibition result in data set [6] is “inactive”.
Regarding `Cc1nnn(-c2ccc(-c3ccc(C4(C(=O)NS(C)(=O)=O)CC4)cc3)cc2)c1NC(=O)O[C@H](C)c1ccccc1`, the “inhibition (INH)” value in data set [1] and in [5] was “Not Active” in each case. Besides, the IC50 in data set [2] amounted to 60 nM; in [3] it was 32 nM. For the same compound, in data set [4], the inhibition was determined as 7%.
With `CCc1nnn(-c2ccc(-c3ccc(C4(C(=O)O)CC4)cc3)cc2)c1NC(=O)O[C@H](C)c1ccccc1`, the “inhibition (INH)” value in data set [1] and in data set [5] was “Not Active” in each case. Besides, the IC50 came to 16 nM in data set [2] and 42 nM in data set [3]. Further, in data set [4], the inhibition amounted to 63%.
Take `CC(OC(=O)Nc1c(-c2ccccc2)cnn1C)c1ccccc1Cl` (racemic): the “inhibition (INH)” value in data set [1] and in [5] was “Not Active” in each case. In addition, in [9], the IC50 is greater than 30 µM. In data set [8], the inhibition was greater than 97%.
For `Cc1noc(-c2ccc(-c3ccc(CC(=O)O)cc3)cc2)c1NC(=O)O[C@H](C)c1ccccc1`, the inhibition result in the data set with Mus musculus is “Active”.

The values are drawn from ChEMBL document CHEMBL2176934 (J Med Chem, 2012).
